Calls of active or inactive are those of the source. The calls are words filed in the database; no cut-off is given here.
Assays:
HCT-15 = test: Growth inhibition of human HCT15 cells by sulforhodamine B assay; format: functional
PC-3 = test: Growth inhibition of human PC3 cells by sulforhodamine B assay; format: functional
NUGC-3 = test: Growth inhibition of human NUGC3 cells by sulforhodamine B assay; format: functional
MDA-MB-231 = test: Growth inhibition of human MDA-MB-231 cells by sulforhodamine B assay; format: functional
ACHN = test: Growth inhibition of human ACHN cells by sulforhodamine B assay; format: functional
NCI-H23 = test: Growth inhibition of human NCI-H23 cells by sulforhodamine B assay; format: functional
[1] = biological target: Rho-related GTP-binding protein RhoB (Homo sapiens) (UniProt P62745); test: Transactivation of RhoB expressed in human HeLa cells at 5 uM by dual renilla/firefly luciferase reporter assay; format: cell-based
Summary of the method: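 HeLa cells at 75–90% confluence were transiently cotransfected with a pGL2 firefly luciferase plasmid driven by the RhoB promoter (empty pGL2 vector as comparison) plus pRL-SV40 Renilla luciferase. Luciferase activity was measured after compound exposure in a dual-luciferase reporter read-out.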

Rho-related GTP-binding protein RhoB (Homo sapiens), sequence (P62745 whole entry): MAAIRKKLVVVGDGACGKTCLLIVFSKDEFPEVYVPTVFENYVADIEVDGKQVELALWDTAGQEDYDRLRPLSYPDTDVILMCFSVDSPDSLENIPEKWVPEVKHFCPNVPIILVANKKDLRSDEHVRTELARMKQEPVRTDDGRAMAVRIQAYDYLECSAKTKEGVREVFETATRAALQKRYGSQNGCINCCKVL

| SMILES | GI50 (HCT-15) | GI50 (PC-3) | GI50 (NUGC-3) | GI50 (MDA-MB-231) | GI50 (ACHN) | GI50 (NCI-H23) | Activity [1] |
| --- | --- | --- | --- | --- | --- | --- | --- |
| CCCCCCCCCCCCCCCCCCOP(=O)([O-])OC1CC[N+](C)(C)CC1 [PERIFOSINE] | 1250 nM | 440 nM | 540 nM | 2860 nM | 4560 nM | 4210 nM | – |
| CCCCCCCCCCCCCCCC(=O)N1CC[N+](C)(CC)CC1 | 1800 nM | 800 nM | 580 nM | 2050 nM | 1890 nM | 3650 nM | – |
| CCCCCCCCCCCCCCCCCCCCCC(=O)N1CC[N+](C)(Cc2ccccc2)CC1 | 2530 nM | 1240 nM | 1900 nM | 1980 nM | 4740 nM | 2950 nM | – |
| C=CC[N+]1(CC)CCN(C(=O)CCCCCCCCCCCCCCCCCCCCC)CC1 | 2780 nM | 1470 nM | 1540 nM | 2530 nM | 3380 nM | 3940 nM | Active |
| CCCCCCCCCCCCCCCCCCCC(=O)N1CC[N+](C)(C)CC1 | 540 nM | 310 nM | 420 nM | 1630 nM | 1390 nM | 1740 nM | Active |
| C=CC[N+]1(CC)CCN(C(=O)CCCCCCCCCCCCCCC)CC1 | 1330 nM | 370 nM | 270 nM | 680 nM | 500 nM | 880 nM | Active |
| CCCCCCCCCCCCCCCCCC(=O)N1CC[N+](C)(C)CC1 | 810 nM | 530 nM | 560 nM | 1620 nM | 2740 nM | 2700 nM | – |
| C=CC[N+]1(C)CCN(C(=O)CCCCCCCCCCCCCCCCCCCCC)CC1 | 2130 nM | 960 nM | 1530 nM | 3160 nM | 2370 nM | 3070 nM | – |
| CCCCCCCCCCCCCCCC(=O)N1CC[N+](C)(C)CC1 | 580 nM | 480 nM | 290 nM | 1440 nM | 1040 nM | 2340 nM | Active |
| CCCCCCCCCCCCCCCC(=O)N1CC[N+](CC)(Cc2ccccc2)CC1 | inactive | 550 nM | 460 nM | 1160 nM | 920 nM | 1760 nM | – |
| CCCCCCCCCCCCCC(=O)N1CC[N+](C)(C)CC1 | 850 nM | 290 nM | 560 nM | 890 nM | 1010 nM | 1580 nM | Active |
| CCCCCCCCCC(=O)N1CC[N+](C)(C)CC1 | inactive | inactive | inactive | inactive | inactive | inactive | inactive |
| CCCCCCCCCCCCCCCC(=O)N1CC[N+](C)(Cc2ccccc2)CC1 | 5060 nM | 510 nM | 1000 nM | 1450 nM | 1980 nM | 2050 nM | – |
| C=CC[N+]1(C)CCN(C(=O)CCCCCCCCCCCCCCC)CC1 | inactive | inactive | inactive | inactive | inactive | inactive | Active |
| CCCCCCCCCCCCCCCCCCCCCCCC(=O)N1CC[N+](C)(C)CC1 | inactive | 4790 nM | inactive | inactive | inactive | inactive | inactive |
| CCCCCCCCCCCCCCCCCCCCCC(=O)N1CC[N+](C)(CC)CC1 | 1690 nM | 850 nM | 1220 nM | 2010 nM | 1900 nM | 2600 nM | – |
| CCCCCCCCCCCC(=O)N1CC[N+](C)(C)CC1 | inactive | 580 nM | 1730 nM | 3530 nM | inactive | inactive | inactive |
| CCCCCCCCCCCCCCCCCCCCCC(=O)N1CC[N+](C)(C)CC1 | 2410 nM | 990 nM | 1150 nM | 3510 nM | 2390 nM | 3000 nM | inactive |
